Reference: the EternaBench riboswitch data

Key:
[1] = system: MS2 coat protein; assay: apparent Kd, MS2 coat protein; higher = weaker binding; RNA-MaP array; theophylline 2 mM where present
In short: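 Two titrations, one without ligand and one with constant ligand, were run with SNAP-549-labelled MS2 coat protein from 0.7 or 1.5 nM, doubling to 3 µM. The targets were designs transcribed by stalled E. coli RNA polymerase on Illumina sequencing-chip clusters, in 100 mM Tris-HCl pH 7.5, 80 mM KCl, 4 mM MgCl2, BSA, DTT, yeast tRNA and Tween-20. The apparent Kd is the median of filtered per-cluster binding-curve fits, with green signal normalised to red-channel RNA signal and control-cluster median Fmax.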

[2] = system: MS2 coat protein; assay: apparent Kd, MS2 coat protein; higher = weaker binding; RNA-MaP array
In short: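 Incubations were done at room temperature with fluorescently labeled MS2 coat protein at 1.5 nM to 3 μM and designed RNAs transcribed on an Illumina sequencing chip from sequenced DNA templates, with or without input ligand. Apparent Kd is the median of binding curves fitted for each cluster. Designs with fewer than 10 measured clusters were excluded.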

[3] = designed as: OFF switch for theophylline, no ligand
[4] = ligand present: theophylline, designed as: OFF switch for theophylline
[5] = designed as: ON switch for theophylline, no ligand
[6] = ligand present: theophylline, designed as: ON switch for theophylline
[7] = designed as: ON switch for flavin mononucleotide, no ligand
[8] = ligand present: flavin mononucleotide, designed as: ON switch for flavin mononucleotide
[9] = designed as: ON switch for tryptophan, no ligand
[10] = ligand present: tryptophan, designed as: ON switch for tryptophan
[11] = designed as: OFF switch for flavin mononucleotide, no ligand
[12] = ligand present: flavin mononucleotide, designed as: OFF switch for flavin mononucleotide

ACUAGUUGUGCAGAUACCAGACAUGAGGAUCACCCAUGUUUGGGAUCUAAUGAUCAUCCUGUCCCUUGGCAGCUGUACAUCUAGA
apparent Kd [1, 3]: 103 nM | apparent Kd [1, 4]: 26.3 nM

GCACCAGGUACGGAUACCAGCUGCUCGAGAUACAUGAGGAUCACCCAUGUGACCUGGUUUAGCCCUUGGCAGCUGUACCUGGUGC
apparent Kd [1, 5]: 15.8 nM | apparent Kd [1, 6]: 9.98 nM

ACACCGAAAGGUGCAUUUUCCUUUUCAGAUACCAGACUUUACGUUGUCCCUUGGCAGCUGUAUCACAUGAGGAUCACCCAUGUUG
apparent Kd [1, 5]: 16.4 nM | apparent Kd [1, 6]: 17.6 nM

ACGUCCGGUUUACUCGUGGGCAUGGUCGAUACCAGUAUUUUAAUCUACCCUUGGCAGCGACAUGAGGAUCACCCAUGUGCGAAGA
apparent Kd [1, 3]: 23.5 nM | apparent Kd [1, 4]: 32.4 nM

CGGUUUGUGAUGGAUACCAGCAGAGAAAAUGUUUAUCCUAACAUGAGGAUCACCCAUGUAUGCCCUUGGCAGCUGUUGUGGGCUG
apparent Kd [1, 3]: 64.8 nM | apparent Kd [1, 4]: 62.1 nM

ACAUGAGGAUCACCCAUGUGGCGUCUUGAUACCAGACGAGAAGUAGUCCCUUGGCAGCAAAUACAUGAGGAUCACCCAUGUAGGA
apparent Kd [1, 3]: 23.9 nM | apparent Kd [1, 4]: 37.1 nM

GAUGAACUAUAUGAUACCAGACAACAUGAGGAUCACCCAUGUGAUAGUCGUCCUCUGCCUGUCCCUUGGCAGCGUAUAGUUUAUC
apparent Kd [1, 3]: 40.6 nM | apparent Kd [1, 4]: 102 nM

AGAUCUUUCGAAAGAAGGAUAAUGGCUGAUACCAGAGACGAAAGUCUCCCUUGGCAGCAGUGCCAACAUGAGGAUCACCCAUGUA
apparent Kd [1, 5]: 170 nM | apparent Kd [1, 6]: 39.7 nM

UUGCAUAUCUUGGAUACCAGCACAUGAGGAUCACCCAUGUCCGCGGGAUAGCUCCAGAUGUGCCCUUGGCAGCCACAUGCACUUG
apparent Kd [1, 3]: 10.2 nM | apparent Kd [1, 4]: 26.4 nM

AAAGAUAACAAAGGAUAUGGAAGAAAUUAUAGGCCAGAAGGAUGGAAAUUGACAAUCGUGACAUGAGGAUCACCCAUGUAAGAA
apparent Kd [2, 7]: 15.9 nM | apparent Kd [2, 8]: 13.2 nM

AUUAACAUGAGGAUCACCCAUGUGGCCCACCGAGGACCGGUACGGCCGCCACUCGUCGGAAAGGCUAAAUUUAUGAAGUCCAAAA
apparent Kd [2, 9]: 18.7 nM | apparent Kd [2, 10]: 16.1 nM

UGUAUGUUAGGAUAUAGUGUGACACUGUAAUUGCUCGGCACCUAGAAGGAACAUGAGGAUCACCCAUGUGGUGG
apparent Kd [2, 11]: 337 nM | apparent Kd [2, 12]: 244 nM

GGGAUUCGUGUUAGGAUAUUGAGGUGUAUUCCCGACAAGAAGGAACAUGAGGAUCACCCAUGUUGGGAACUGUG
apparent Kd [2, 11]: 33.9 nM | apparent Kd [2, 12]: 62.6 nM

AGUUGACCAAGAGGAUAUGCCCUGUCUUUAUGUACAUGCAGAACAUGAGGAUCACCCAUGUGACGGCAGAAGGCUUAGCCGGUG
apparent Kd [2, 11]: 6.77 nM | apparent Kd [2, 12]: 7.12 nM

UACUUGAAGUUGCAGGAUAUUUAGGAUCUAACAUGAGGAUCACCCAUGUUAUAUGAGAGACGUAUAAAGAAGGGCAGCGUGAUAGA
apparent Kd [2, 7]: 9.4 nM | apparent Kd [2, 8]: 5.9 nM

GGCGGGAAAUGAGGAUAUGGUAGUUGAGAAACGCCAGAAGGCAUUGGCAAGGCUAGAGACAUGAGGAUCACCCAUGUAAUCAUA
apparent Kd [2, 7]: 8.35 nM | apparent Kd [2, 8]: 7 nM

CCGUUUCGGACAAGCAACACAUGAGGAUCACCCAUGUCAAUCUAGGAUAUCAUAAGGAUAUAACGUGAGAAGGAGAGCGACAGG
apparent Kd [2, 11]: 33.2 nM | apparent Kd [2, 12]: 24.4 nM

GUCAACGAAGGAUAUACAGGGAUACCCGUCGAGUACGGAGCACAUGAGGAUCACCCAUGUAGAAGGUCGGUGUG
apparent Kd [2, 11]: 52 nM | apparent Kd [2, 12]: 142 nM

CCUCACAUGAGGAUCACCCAUGUCUUUACACGAGGACCGGUACGGCCGCCACUCGUUCACAAAACAACCAGAAGUGAUGCCUACA
apparent Kd [2, 9]: 140 nM | apparent Kd [2, 10]: 169 nM

AAGAGACAUGAGGAUCACCCAUGUGUUGAUACCAGAAACACAAAGUUCCCUUGGCAGCAAAUCUGAGCGAAACGAUCUAGAGCGC
apparent Kd [2, 5]: 48.4 nM | apparent Kd [2, 6]: 74.5 nM

GUGCGAAUGCAAGGAUAUGUCACAUAAACUGGAACAGAAGGUGCUGCUGAACAUGAGGAUCACCCAUGUACUUGACCGGCAACU
apparent Kd [2, 7]: 7.6 nM | apparent Kd [2, 8]: 6.81 nM

GGCUGCGAUGGCGGAAAUUAUUUACAUAGGCGAGGACCGGUACGGCCGCCACUCGAACGUACAUGAGGAUCACCCAUGUGAUAAU
apparent Kd [2, 9]: 71.8 nM | apparent Kd [2, 10]: 26.5 nM

UAUACACAUCCACAUGAGGAUCACCCAUGUGUGCCUCGUUCCGAGGAUAUGGGCCACGAUGUUUCCCAGAAGGCGGUCGCUAUA
apparent Kd [2, 11]: 15 nM | apparent Kd [2, 12]: 12.7 nM

UGUCCGUGAUCGGCCGCCACUCAACAAACCUGUGGAAACUGACAUGAGGAUCACCCAUGUUCUUGGAGGACCGGGAUUGCUUCGA
apparent Kd [2, 9]: 14.6 nM | apparent Kd [2, 10]: 17.3 nM

AUAAACCUAGGAUAUACCAGGACGAUUCAACAAGAAAACGAACAUGAGGAUCACCCAUGUAGAAGGAGGGAAAG
apparent Kd [2, 11]: 20.5 nM | apparent Kd [2, 12]: 25.3 nM
